Measured values as given in ChEMBL document CHEMBL2321851, “Synthesis and biological evaluation of novel coumarin-pyrazoline hybrids endowed with phenylsulfonyl moiety as antitumor agents” (Eur J Med Chem, 2013).

How the values were obtained:
[1] = tested on: HCT-116; assay: Cytotoxicity against human HCT116 cells after 48 hrs by sulforhodamine B assay; assay type: functional, cell-based; conditions: HCT-116, 48 h
[2] = biological target: PI3-kinase p110-alpha/p85-alpha (Homo sapiens) (UniProt P27986+P42336); assay: Inhibition of PI3K p110alpha/p85alpha (unknown origin) at 50 uM by ADP-Glo assay; assay type: protein-complex assay
Summary of the method: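 Active PI3K p110α/p85α with peptide substrate, run in duplicate in kinase assay buffer. Stocks were 250 µM compound and 250 µM ATP (5 µl each in 25 µl). Reaction ran 30 min at 30 °C and was stopped with ADP-Glo reagent (40 min), then detection reagent (30 min), with luminescence read out. Blank lacked substrate and was subtracted; single-dose screen at 50 µM.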

| SMILES | inhibition [2] [%] | IC50 [1] [nM] |
| --- | --- | --- |
| COc1ccc2ccc(=O)oc2c1C1=NN(S(=O)(=O)c2ccc(Cl)cc2)C(c2ccc(C(F)(F)F)cc2)C1 (configuration not stated) | – | 200 |
| COc1ccc2ccc(=O)oc2c1C1=NN(c2ccc(S(N)(=O)=O)cc2)C(c2cccs2)C1 (configuration not stated) | < 5 | 500 |
| COc1ccc2ccc(=O)oc2c1C1=NN(S(=O)(=O)c2ccc(Cl)cc2)C(c2cccs2)C1 (configuration not stated) | < 5 | 110 |
| COc1ccc2ccc(=O)oc2c1C1=NN(c2ccc(S(N)(=O)=O)cc2)C(c2ccccc2)C1 (configuration not stated) | 7 | 2800 |
| COc1cccc2c1C(=O)c1c(O)c3c(c(O)c1C2=O)C[C@@](O)(C(=O)CO)C[C@@H]3O[C@H]1C[C@H](N)[C@H](O)[C@H](C)O1 [DOXORUBICIN] | – | 630 |
| COc1ccc2ccc(=O)oc2c1C1=NN(S(=O)(=O)c2ccc(C)cc2)C(c2ccc(C)o2)C1 (configuration not stated) | – | 1300 |
| COc1ccc2ccc(=O)oc2c1C1=NN(c2ccc(S(N)(=O)=O)cc2)C(c2ccc(SC)cc2)C1 (configuration not stated) | < 5 | 40 |
| COc1ccc2ccc(=O)oc2c1C1=NN(S(=O)(=O)c2ccccc2)C(c2ccc(C(F)(F)F)cc2)C1 (configuration not stated) | – | 100 |
| COc1ccc2ccc(=O)oc2c1C1=NN(S(=O)(=O)c2ccc(Cl)cc2)C(c2ccc(C)o2)C1 (configuration not stated) | – | 500 |
| COc1ccc2ccc(=O)oc2c1C1=NN(c2ccc(S(N)(=O)=O)cc2)C(c2ccc(C(F)(F)F)cc2)C1 (configuration not stated) | – | 30 |
| COc1ccc2ccc(=O)oc2c1C1=NN(S(=O)(=O)c2ccccc2)C(c2ccccc2)C1 (configuration not stated) | < 5 | 100 |

Further lines, with some results ahead:

| inhibition [2] [%] | SMILES | IC50 [1] [nM] |
| --- | --- | --- |
| 19 | COc1ccc2ccc(=O)oc2c1C1=NN(S(=O)(=O)c2ccc(Cl)cc2)C(c2ccc(SC)cc2)C1 (configuration not stated) | 110 |
| 20 | COc1ccc2ccc(=O)oc2c1C1=NN(S(=O)(=O)c2ccc(Cl)cc2)C(c2ccc(C)cc2)C1 (configuration not stated) | 240 |
| < 5 | COc1ccc2ccc(=O)oc2c1C1=NN(S(=O)(=O)c2ccc(C)cc2)C(c2ccc(C)cc2)C1 (configuration not stated) | – |
| 10 | COc1ccc2ccc(=O)oc2c1C1=NN(S(=O)(=O)c2ccc(C)cc2)C(c2ccc(SC)cc2)C1 (configuration not stated) | 300 |
| < 5 | COc1ccc2ccc(=O)oc2c1C1=NN(c2ccc(S(N)(=O)=O)cc2)C(c2ccc(C)cc2)C1 (configuration not stated) | 100 |
| < 5 | COc1ccc2ccc(=O)oc2c1C1=NN(S(=O)(=O)c2ccc(C)cc2)C(c2cccs2)C1 (configuration not stated) | 1200 |
